CHRM1 antagonist: human M1 muscarinic receptor antagonists, primary screen, CHO-K1 cells, Fluo-8 calcium fluorescence, 1536-well | Muscarinic acetylcholine receptor M1 (Homo sapiens), P11229 | CHO-K1 hM1, ACh EC80 antagonist | inhibition, % at 3 µM | 360,000 tested, 1.3% active;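 active = percent inhibition above its own plate's cutoff, namely the mean of that plate's compound wells plus 3 SD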;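 note: peak over basal fluorescence ratio during 140 s after agonist addition; 0% = ACh EC80 plus DMSO and 100% = DMSO alone without agonist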
M5 ag: human M5 muscarinic receptor agonists, primary screen, CHO-K1 cells, Fluo-8 calcium fluorescence; Muscarinic acetylcholine receptor M5 (Homo sapiens), P08912; CHO-K1 hM5 cells; 0% DMSO wells, 100% maximal acetylcholine response; 360,000 tested, 0.19% active; activation, % at 3 µM;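 active = activation above the run's mean over test compounds plus 3 SD, cut at about 23% in these data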;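 note: signal is peak over basal fluorescence ratio across the kinetic read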
Target sequence (P08912 whole entry, looked up): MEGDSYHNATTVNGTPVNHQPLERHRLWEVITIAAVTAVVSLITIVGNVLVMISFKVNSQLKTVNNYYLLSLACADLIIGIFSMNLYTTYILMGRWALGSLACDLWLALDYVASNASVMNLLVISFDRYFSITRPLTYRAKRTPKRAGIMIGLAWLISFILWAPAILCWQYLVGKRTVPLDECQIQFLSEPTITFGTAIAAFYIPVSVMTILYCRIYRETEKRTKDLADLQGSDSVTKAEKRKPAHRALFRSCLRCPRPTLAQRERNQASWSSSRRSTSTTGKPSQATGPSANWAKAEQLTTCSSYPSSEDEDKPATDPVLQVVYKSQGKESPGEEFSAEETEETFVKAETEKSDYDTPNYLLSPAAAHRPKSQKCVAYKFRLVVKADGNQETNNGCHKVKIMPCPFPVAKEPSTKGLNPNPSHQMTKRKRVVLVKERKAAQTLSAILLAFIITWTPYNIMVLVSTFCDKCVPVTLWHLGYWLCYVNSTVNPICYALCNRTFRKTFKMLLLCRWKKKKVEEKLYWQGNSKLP
M5 antag: human M5 muscarinic receptor antagonists, primary screen, CHO cells, Fluo-8 calcium fluorescence. Muscarinic acetylcholine receptor M5 (Homo sapiens), P08912. CHO-hM5 cells, ACh EC80. inhibition, % at 3 µM. 360,000 tested, 0.59% active. AID 624040, 2012;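 active = inhibition above a per-plate cutoff, the mean of that plate's test compounds plus 3 SD, cut at about 27% in these data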;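 note: 0% = acetylcholine EC80 with DMSO and 100% = DMSO without agonist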
M5 PAM: human M5 muscarinic receptor positive allosteric modulators, primary screen, CHO-K1 cells, Fluo-8 calcium fluorescence | AID 624038, 2012 | 360,000 tested, 0.3% active | Muscarinic acetylcholine receptor M5 (Homo sapiens), P08912 | CHO-K1 hM5, ACh EC20 PAM; 0% = ACh EC20, 100% = ACh EC100 | activation, % at 3 µM;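 active = activation above the run cutoff, the mean activation of all test compounds plus 3 SD, cut at about 18% in these data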
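Assay system: CHO-K1 hM5 cells / Incubation: Fluo-8 loading 80 min at 37 °C plus 30 min room temperature / Technique: Fluo-8 calcium dye fluorescence, kinetic read / Repeats: single replicate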
M1 ag: human M1 muscarinic receptor agonists, primary screen, Fluo-8 calcium fluorescence, CHO-K1 cells, HTS. Muscarinic acetylcholine receptor M1 (Homo sapiens), P11229. CHO-K1 hM1, agonist mode; 0% DMSO, 100% acetylcholine EC100. activation, % at 3 µM. 360,000 tested, 0.33% active;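 active = activation above the run's mean compound activation plus 3 SD, cut at about 16% in these data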;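 note: peak over basal fluorescence ratio within a 140 s kinetic read after compound addition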
M1 PAM: human M1 muscarinic receptor positive allosteric modulators, primary screen, CHO-K1 cells, Fluo-8 calcium fluorescence, 1536-well; Muscarinic acetylcholine receptor M1 (Homo sapiens), P11229; 360,000 tested, 0.088% active; CHO-K1 hM1, ACh EC20; 0% = ACh EC20, 100% = maximal ACh; activation, % at 3 µM; AID 588819, 2011; in the data active = activation above about 19%, passing the limit was not always enough
* = called active by the depositor. In the library only some 2.1% were active in any assay of this set; here they are far more common.

SMILES	CHRM1 antagonist	M5 ag	M5 antag	M5 PAM	M1 ag	M1 PAM
CN(C)CCC(=O)C(Cc1ccccc1)c1ccccc1 (configuration not stated)	72.9*	-18.4	4.6	-19.0	-7.1	-26.8
Cc1nn(CC(=O)Nc2ccc(C(=O)N3CCCC3)cc2)c(=O)c2ccccc12	-4.3	2.7	18.7	38.7*	1.8	3.0
Cc1ccc(-n2nc(C(=O)c3ccccc3)n3c(=O)cc(-c4ccccc4)nc23)cc1	37.3*	-3.1	-4.5	-0.7	-4.1	-5.8
C=CCN1C(=O)/C(=C/C=C2/N(CC)c3ccc(S(=O)(=O)N(C)C)cc3N2CC)SC1=S	7.7	24.5*	-6.8	-7.5	17.4*	-0.4
OC(CC#CCN1CCCC1)(c1ccccc1)c1ccccc1	99.6*	-19.5	57.8*	-32.9	-6.4	-24.9
COc1ccccc1OCc1ccc(C(=O)N2CCOCC2)o1	-8.3	-1.1	0.3	-3.5	-6.5	-0.7
CC[N+](C)(CC)CCOC(=O)C(O)(c1ccccc1)C1CCCCC1 (configuration not stated)	97.6*	-1.6	98.0*	-18.3	-6.9	-25.6
CNc1ccc(C=C2C=Cc3ccccc32)cc1	-15.6	5.6	2.4	2.1	-0.8	7.6
COc1cc([N+](=O)[O-])ccc1NC(=O)C1C2C=CC(C2)C1C(=O)O (configuration not stated)	-4.1	3.0	5.3	-2.9	-1.7	5.3
CCc1ccc(CN(C)C(=O)c2cc(COc3ccc(OC)cc3Cl)on2)nc1	8.5	-2.2	13.8	-4.7	-3.1	-3.9
COc1cccc(OCc2cc(C(=O)N3CCN(C4CCCC4)CC3)no2)c1	-2.9	-7.5	29.4*	-6.2	-2.8	-1.4
CCC(C)N=C1SCC(C)(/C=N/O)S1 (configuration not stated)	-8.2	-2.5	0.7	2.1	-4.7	7.5
Cc1c(C(=O)NCc2ccccc2)c(-c2ccccc2)nn1-c1ccccc1	-1.4	-1.6	-4.2	-1.3	-9.9	4.2
CCc1ccc(OC)c(S(=O)(=O)Nc2ccc(Cc3ccncc3)cc2)c1	36.4*	3.0	15.5	-11.5	-5.5	-18.4
O=C(COc1cc([N+](=O)[O-])cc2cccnc12)NCCC1=CCCCC1	-20.0	1.8	-6.2	-0.4	0.4	16.8
Cc1csc2ncnc(N3CCN(S(=O)(=O)c4cccc(C(F)(F)F)c4)CC3)c12	46.5*	1.4	44.0*	-17.5	0.6	-16.0
Cc1cc(C)n(S(=O)(=O)c2ccc(C(C)(C)C)cc2)n1	54.5*	-11.4	-5.1	-22.1	-8.9	-21.4
Cc1cc(=O)oc2cc(OCCSc3nnc(-c4ccccc4)o3)ccc12	-2.1	-0.9	11.8	-10.8	-4.6	-1.1
COc1ccc(CC(=O)Nc2ccc(NC(=O)c3ccccc3F)cc2)cc1	1.0	-2.0	-0.9	0.7	27.5*	3.8
CCn1nc(C)c(CN2CCCC(CO)(Cc3cccc(Cl)c3)C2)c1C (configuration not stated)	54.0*	-20.9	16.7	-21.0	-6.0	-23.4
Cc1ccc(C(=O)OCCc2sc[n+](Cc3ccccc3)c2C)cc1	13.7	-9.4	17.3	-18.8	-11.5	-16.4
O=C(CSc1nnnn1-c1ccccc1)NC(=O)NCc1ccco1	-8.8	2.1	2.7	2.5	-1.3	1.4
CC1=C(C(N)=O)C(c2cccs2)n2ncnc2N1 (configuration not stated)	-22.4	1.1	7.8	2.9	-1.5	6.6
OCCN(CC#CCC(O)(c1ccccc1)C1CCCC1)CCO (configuration not stated)	-6.0	-13.0	-0.8	7.0	-6.9	4.8
COc1ccc(CCC(=O)OCC(=O)Nc2sccc2C(N)=O)cc1	38.9*	6.7	24.0	-31.7	1.6	-19.1
SMILES	CHRM1 antagonist	M5 ag	M5 antag	M5 PAM	M1 ag	M1 PAM
CC(C)c1ccc(NC(=O)CNC(=O)Cn2cnc3ccccc3c2=O)cc1	-3.4	1.1	10.2	-6.1	-4.0	-0.2
CCCCNc1nc(-c2ccccc2)nc(-n2ccnc2)n1	-1.9	-2.1	-0.3	-1.6	-3.4	2.5
COc1ccc(NC(=O)CSc2nc(N)c(NC(=O)c3ccccc3F)c(=O)[nH]2)cc1	-11.9	-2.4	9.6	0.7	-0.6	14.4
COCCNc1oc(COc2cccc(C)c2)nc1C#N	14.4	-3.0	8.0	23.8*	-2.5	-14.1
COc1ccccc1C(CNc1ncnc2sc(C)c(C)c12)N(C)C (configuration not stated)	92.0*	-7.5	57.2*	-15.2	-10.9	-34.3
Cc1cc(OC(=O)c2c(Cl)cc(Cl)cc2Cl)nc(C)n1	-17.1	0.2	-6.1	2.5	-4.1	24.4*
CN(C)CCCC1(O)c2ccccc2C=Cc2ccccc21	73.3*	-5.5	23.6	-23.3	-4.6	-22.0
N#Cc1ccccc1C[C@H](N)C(=O)NC[C@H]1O[C@@H](n2cnc3c(N)ncnc32)[C@H](O)[C@@H]1O	-21.6	1.7	1.8	5.5	-1.6	0.8
CC(=O)N1CCc2ccc(S(=O)(=O)N3CCc4ccccc43)cc21	34.9*	-2.7	4.7	-10.3	-3.2	-19.6
COC(=O)Cn1nc(-c2ccc(C)c(S(=O)(=O)N(C)C)c2)c2ccccc2c1=O	-9.7	4.0	2.9	2.3	-1.5	6.5
FC(F)Sc1ccc(NC(=S)NCC2CCCCC2)cc1	30.8*	1.3	39.8*	-17.1	1.2	-16.3
CC(=O)c1cc2c(cc1NC(=O)Cc1c(C)noc1C)OCO2	-0.8	5.4	-1.4	0.9	3.3	-4.1
Fc1ccc(-c2[nH]ncc2CN2CCN(c3ccc(F)cc3)CC2)cc1	-7.7	31.3*	4.9	2.3	16.8*	9.7
C=CCn1cc(C(=O)OCC)c(=O)c2cc(F)c(F)cc21	-16.1	0.4	1.5	1.6	-2.6	8.6
CC1(c2ccccc2)NC(=O)N(CC(=O)Nc2ccccc2N2CCCCC2)C1=O (configuration not stated)	-2.6	17.8	5.5	-0.5	22.3*	5.8
CNCCC=C1c2ccccc2C=Cc2ccccc21	98.0*	1.2	98.6*	-18.4	-3.9	-25.1
COc1ccc(NC(=O)CSc2nnc(NC(=O)C3CC3)s2)cc1OC	-7.4	-1.1	-4.0	4.2	0.8	2.5
